Measurements as given in ChEMBL document CHEMBL1125368, “Thiophene systems. 14. Synthesis and antihypertensive activity of novel 7-(cyclic amido)-6-hydroxythieno[3,2-b]pyrans and related compounds as new potassium channel activators” (1992).

Tests used:
Type in all cases: functional
[1] = species on record: Rattus norvegicus; assay: The compound was tested for 30% reduction in mean arterial blood pressure(MAP)
How it was run: (§1)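 Conscious SHR with an arterial catheter exteriorized at the nape, held in Bollman restraint cages after a 60-min postsurgical recovery. Only rats with MAP >150 mmHg were used. Single oral gavage dose in distilled water (range 0.003-20 mg/kg), pressure monitored continuously for 4 h by transducer. Maximal % change from predrug MAP over 240 min, N ≥ six rats. ED30 from regression over the linear part of the dose-response, with 95% confidence limits.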

[2] = species on record: Oryctolagus cuniculus; assay: The compound was tested for increase in [86Rb+] efflux in rabbit isolated mesenteric artery over basal rate at a concentration of 30 uM.
How it was run: (§2)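 Vessel rings from freshly killed rabbits, held on steel wires in physiological buffer at 37 °C gassed with 95% O2/5% CO2. Rings loaded with 86Rb (4-5 μCi/mL) for 3-4 h, then moved in pairs through 4 mL buffer tubes every 10 min. Basal efflux taken over 30-40 min, followed by test compound in about five vials, then compound-free washout for 10-20 min. Efflux aliquots and overnight-digested tissue counted by liquid scintillation.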

[3] = species on record: Oryctolagus cuniculus; assay: The compound was tested for increase in [86Rb+] efflux in rabbit isolated mesenteric artery over basal rate at a concentration of 10 uM; how it was run: as §2
[4] = species on record: Oryctolagus cuniculus; assay: The compound was tested for increase in [86Rb+] efflux in rabbit isolated mesenteric artery over basal rate at a concentration of 100 uM; how it was run: as §2
[5] = test system: Rattus norvegicus; assay: Maximal change in rat mean arterial blood pressure after 20 mg/kg p.o.; conditions: route oral; how it was run: as §1
[6] = test system: Rattus norvegicus; assay: The compound was tested for antihypertensive activity measured as maximal change in mean arterial blood pressure(MAP), after oral administration of 20 mg/kg of the compound.; how it was run: as §1
[7] = test system: Rattus norvegicus; assay: The compound was tested for antihypertensive activity measured as maximal change in mean arterial blood pressure(MAP), after oral administration of 1 mg/kg of the compound.; how it was run: as §1
[8] = species on record: Oryctolagus cuniculus; assay: The compound was tested for increase in [86Rb+] efflux in rabbit isolated mesenteric artery over basal rate at a concentration of 1 uM.; how it was run: as §2
[9] = species on record: Oryctolagus cuniculus; assay: The compound was tested for increase in [86Rb+] efflux in rabbit isolated mesenteric artery over basal rate at a concentration of 10 uM.; how it was run: as §2
[10] = species on record: Oryctolagus cuniculus; assay: The compound was tested for increase in [86Rb+] efflux in rabbit isolated mesenteric artery over basal rate at a concentration of 30 uM; how it was run: as §2
[11] = species on record: Oryctolagus cuniculus; assay: The compound was tested for increase in [86Rb+] efflux in rabbit isolated mesenteric artery over basal rate at a concentration of 100 uM.; how it was run: as §2
[12] = species on record: Oryctolagus cuniculus; assay: The compound was tested for increase in [86Rb+] efflux in rabbit isolated mesenteric artery over basal rate at a concentration of 3 uM.; how it was run: as §2
[13] = species on record: Oryctolagus cuniculus; assay: The compound was tested for increase in [86Rb+] efflux in rabbit isolated mesenteric artery over basal rate at a concentration of 3 uM; how it was run: as §2
[14] = species on record: Oryctolagus cuniculus; assay: The compound was tested for increase in [86Rb+] efflux in rabbit isolated mesenteric artery over basal rate at a concentration of 100 uM( Values in parentheses indicates 95%confidence limits); how it was run: as §2
[15] = Rattus norvegicus, Arterial blood, read-out: ED30

CC1(C)Oc2ccsc2[C@@H](N2CCCC2=O)[C@@H]1O
ED30 [1, 15]: 5.03 mg/kg | Increase [2]: 8% | Increase [3]: 0% | Increase [4]: 25% | Change [5]: -55%

CC1(C)Oc2ccsc2[C@@H](N2CCCCC2=O)[C@@H]1O
Increase [2]: 26% | Increase [3]: 7% | Increase [4]: 40% | Change [5]: -53%

COC(=O)c1cc2c(s1)[C@@H](N1CCCCC1=O)[C@H](O)C(C)(C)O2
Increase [2]: 51% | Increase [4]: 63% | Change [5]: -37%

CN(C)C(=O)c1cc2c(s1)[C@@H](N1CCCCC1=O)[C@H](O)C(C)(C)O2
Change [6]: -63% | Change [7]: -7% | Increase [4]: 32%

CC1(C)Oc2ccsc2[C@@H](N2CCCCC2)[C@@H]1O
Increase [4]: 0% | Change [5]: -6%

CC1(C)Oc2cc([N+](=O)[O-])sc2[C@@H](N2CCNC2=O)[C@@H]1O
Change [6]: -3%

CC1(C)Oc2cc([N+](=O)[O-])sc2[C@@H](N2CC(=O)NCC2=O)[C@@H]1O
Change [6]: -4% | Increase [4]: 0%

CC1(C)Oc2cc([N+](=O)[O-])sc2[C@@H](N2CCCC2=O)[C@@H]1O
ED30 [1, 15]: 0.19 mg/kg | Increase [2]: 110% | Increase [4]: 114% | Increase [8]: 48% | Change [5]: -60% | Increase [9]: 67%

CC1(C)Oc2cc(C(N)=O)sc2[C@@H](N2CCCCC2=O)[C@@H]1O
ED30 [1, 15]: 0.2 mg/kg | Increase [2]: 75% | Increase [3]: 73% | Increase [4]: 92% | Change [5]: -68%

CC1(C)Oc2cc(Br)sc2[C@@H](N2CCCCC2=O)[C@@H]1O
Increase [10]: 42% | Change [5]: -64%

CC1(C)C=C(N2CCCCC2=O)c2sc([N+](=O)[O-])cc2O1
Change [5]: -5%

COC(=O)c1cc2c(s1)[C@@H](N1CCCC1=O)[C@H](O)C(C)(C)O2
Change [5]: -31%

CC1(C)Oc2cc(C(=O)OCc3ccccc3)sc2[C@@H](N2CCCC2=O)[C@@H]1O
Change [5]: -14%

CNC(=O)c1cc2c(s1)[C@@H](N1CCCCC1=O)[C@H](O)C(C)(C)O2.O
Change [6]: -29% | Increase [11]: 25%

CC1(C)Oc2cc(C(=O)O)sc2[C@@H](N2CCCCC2=O)[C@@H]1O
Change [6]: -9%

CC1(C)Oc2cc([N+](=O)[O-])sc2[C@@H](n2ccccc2=O)[C@@H]1O
Change [6]: -57% | Increase [10]: 0% | Change [7]: -10%

CC1(C)Oc2cc([N+](=O)[O-])sc2[C@@H](N2CCCNC2=O)[C@@H]1O
Change [6]: -7%

CC1(C)Oc2cc([N+](=O)[O-])sc2[C@@H](N2Cc3ccccc3C2=O)[C@@H]1O
ED30 [1, 15]: 0.22 mg/kg | Change [7]: -58% | Change [5]: -61%

CC1(C)Oc2cc(C#N)sc2[C@@H](N2CCCCC2=O)[C@@H]1O
ED30 [1, 15]: 0.03 mg/kg | Increase [2]: 11% | Change [6]: -66% | Increase [4]: 0%

CC1(C)Oc2cc(C(=O)c3ccccc3)sc2[C@@H](N2CCCC2=O)[C@@H]1O
Increase [2]: 33% | Change [7]: -4% | Increase [3]: 0% | Increase [4]: 58% | Change [5]: -50%

CC1(C)Oc2ccsc2[C@@H](N2CCCC2)[C@@H]1O
Increase [4]: 0% | Change [5]: -14%

CC(=O)c1cc2c(s1)[C@@H](N1CCCCC1=O)[C@H](O)C(C)(C)O2
ED30 [1, 15]: 0.09 mg/kg | Increase [10]: 38% | Increase [3]: 13% | Increase [4]: 26% | Change [5]: -67%

Cc1cc2c(s1)[C@@H](N1CCCC1=O)[C@H](O)C(C)(C)O2
Change [5]: -28%

CC1(C)Oc2ccsc2[C@@H](N2CCCCCC2=O)[C@@H]1O
Change [6]: -12% | Increase [4]: 0%

CC1(C)Oc2cc(C#N)sc2[C@@H](N2CCCC2=O)[C@@H]1O
ED30 [1, 15]: 0.07 mg/kg | Change [5]: -67%

CC1(C)Oc2cc(Br)sc2[C@@H](N2CCCC2=O)[C@@H]1O
Increase [10]: 64% | Change [7]: -3% | Increase [3]: 65% | Increase [4]: 90% | Change [5]: -43%

CC1(C)C=C(N2CCCCC2)c2sc([N+](=O)[O-])cc2O1
Change [5]: -17%

CC1(C)Oc2cc(C(=O)C(F)(F)F)sc2[C@@H](N2CCCC2=O)[C@@H]1O
Change [7]: -55% | Change [5]: -68%

CC1(C)Oc2cc([N+](=O)[O-])sc2[C@@H](N2CCCCCC2=O)[C@@H]1O
Change [6]: -34% | Increase [10]: 25%

CC1(C)C=C(n2ccccc2=O)c2sc([N+](=O)[O-])cc2O1
Change [5]: -14%

CC(=O)c1cc2c(s1)[C@@H](N1CCCC1=O)[C@H](O)C(C)(C)O2
ED30 [1, 15]: 0.2 mg/kg | Increase [10]: 40% | Increase [3]: 37% | Increase [4]: 57% | Change [5]: -62%

CC1(C)Oc2cc([N+](=O)[O-])sc2[C@@H](N2CCCCC2=O)[C@@H]1O (relative stereo)
Change [6]: -24%

CC1(C)Oc2cc([N+](=O)[O-])sc2[C@@H](N2CCCCC2=O)[C@@H]1O (stereo in doubt; 32)
ED30 [1]: 0.015 mg/kg | Increase [10]: 60% | Increase [3]: 56% | Increase [12]: 41% | Change [5]: -65%

CC1(C)Oc2cc([N+](=O)[O-])sc2[C@@H](N2CCCCC2=O)[C@@H]1O (stereo in doubt; 40)
ED30 [1]: 1.9 mg/kg | Increase [2]: 11% | Change ([7]; 1 mg/kg): -19% | Increase [3]: 19% | Increase [4]: 19% | Increase [8]: 2%

CC1(C)Oc2cc([N+](=O)[O-])sc2[C@@H](N2CCCCC2=O)[C@@H]1O (stereo in doubt; 41)
ED30 [1]: 0.013 mg/kg | Increase [2]: 91% | Change ([7]; 1 mg/kg): -63% | Increase [13]: 66% | Increase [8]: 26% | Increase [11]: 53% | Increase [9]: 80%

CC1(C)C=C(n2ccccc2=O)c2cc(C#N)ccc2O1 [BIMAKALIM]
ED30 [1, 15]: 0.01 mg/kg

CC1(C)Oc2ccc(C#N)cc2[C@@H](N2CCCC2=O)[C@@H]1O [LEVCROMAKALIM]
ED30 [1, 15]: 0.19 mg/kg | Increase [10]: 73% | Increase [13]: 41% | Increase [3]: 46% | Increase [14]: 104%
